Test results: ChEMBL document CHEMBL3272012, “5-(Tetradecyloxy)-2-furancarboxylic acid and related hypolipidemic fatty acid-like alkyloxyarylcarboxylic acids” (J Med Chem, 1977)
Activity calls are given as the source filed them. The rule behind the calls is not given here.

What was measured:
Rattus norvegicus [1] = experiment: Hypolipidemic activity in Wistar rat assessed as reduction in plasma cholesterol level at 403 umol/kg/day administered through diet for 4 days; format: functional; settings: 96 h
Summary of the method: (§1)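 Young male Wistar rats, 170-190 g at start, in groups of six, given compound mixed into Purina Lab Chow ad libitum for 4 or 10 days as stated. Daily dose was calculated from food consumption and body weight. Plasma was taken by cardiac puncture at the end and cholesterol measured by automated procedure. Results are % reduction versus a concurrent untreated control group, with Student's t test.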

Rattus norvegicus [2] = experiment: Hypolipidemic activity in Wistar rat assessed as reduction in plasma triglyceride level at 403 umol/kg/day administered through diet for 4 days; format: functional; settings: 96 h
Rattus norvegicus [3] = experiment: Increase in cholesterol level in Wistar rat liver at 403 umol/kg/day administered through diet for 4 days; format: ADME, organism-based; settings: in vivo, po, 96 h
Rattus norvegicus [4] = experiment: Increase in liver weight in Wistar rat at 403 umol/kg/day administered through diet for 4 days; format: ADME, organism-based; settings: in vivo, po, 96 h
Rattus norvegicus [5] = experiment: Hypolipidemic activity in Wistar rat assessed as reduction in plasma triglyceride level at 358 umol/kg/day administered through diet for 10 days; format: functional; settings: 240 h
Summary of the method: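 Young male Wistar rats, 170-190 g at start, six per group, given compound mixed into Purina Lab Chow, fed ad libitum for 4 or 10 days. Daily dose calculated from food consumption and body weight. Rats bled by cardiac puncture at end of treatment. Plasma triglycerides determined by automated procedure. Expressed as percent reduction versus a concurrent untreated control group, Student's t test.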

Rattus norvegicus [6] = experiment: Hypolipidemic activity in Wistar rat assessed as reduction in plasma triglyceride level at 193 umol/kg/day administered through diet for 10 days; format: functional; settings: 240 h
Summary of the method: (§2)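 Young male Wistar rats, 170-190 g initial weight, six per group, fed drug mixed thoroughly into Purina Lab Chow ad libitum for the stated days; daily dose calculated from food consumption and body weight. Bled by cardiac puncture at end; plasma cholesterol and triglycerides by automated procedures, expressed as percent reduction versus simultaneous untreated controls; Student's t test.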

Rattus norvegicus [7] = experiment: Hypolipidemic activity in Wistar rat assessed as reduction in plasma triglyceride level at 96 umol/kg/day administered through diet for 10 days; format: functional; settings: 240 h
Rattus norvegicus [8] = experiment: Hypolipidemic activity in Wistar rat assessed as reduction in plasma cholesterol level at 358 umol/kg/day administered through diet for 10 days; format: functional; settings: 240 h; summary of the method: as §1
Rattus norvegicus [9] = experiment: Hypolipidemic activity in Wistar rat assessed as reduction in plasma cholesterol level at 193 umol/kg/day administered through diet for 10 days; format: functional; settings: 240 h; summary of the method: as §1
Rattus norvegicus [10] = experiment: Hypolipidemic activity in Wistar rat assessed as reduction in plasma cholesterol level at 96 umol/kg/day administered through diet for 10 days; format: functional; settings: 240 h; summary of the method: as §2
Rattus norvegicus [11] = experiment: Increase in liver weight in Wistar rat at 358 umol/kg/day administered through diet for 10 days; format: ADME, organism-based; settings: in vivo, po, 240 h
Rattus norvegicus [12] = experiment: Increase in liver weight in Wistar rat at 193 umol/kg/day administered through diet for 10 days; format: ADME, organism-based; settings: in vivo, po, 240 h
Rattus norvegicus [13] = experiment: Increase in liver weight in Wistar rat at 96 umol/kg/day administered through diet for 10 days; format: ADME, organism-based; settings: in vivo, po, 240 h
Rattus norvegicus [14] = experiment: Increase in cholesterol level in Wistar rat liver at 358 umol/kg/day administered through diet for 10 days; format: ADME, organism-based; settings: in vivo, po, 240 h
Rattus norvegicus [15] = experiment: Increase in cholesterol level in Wistar rat liver at 193 umol/kg/day administered through diet for 10 days; format: ADME, organism-based; settings: in vivo, po, 240 h
Rattus norvegicus [16] = experiment: Increase in cholesterol level in Wistar rat liver at 96 umol/kg/day administered through diet for 10 days; format: ADME, organism-based; settings: in vivo, po, 240 h
Rattus norvegicus [17] = experiment: Hypolipidemic activity in Wistar rat assessed as reduction in plasma cholesterol level at 154 umol/kg/day administered through diet for 10 days; format: functional; settings: 240 h; summary of the method: as §1
Rattus norvegicus [18] = experiment: Hypolipidemic activity in Wistar rat assessed as reduction in plasma cholesterol level at 314 umol/kg/day administered through diet for 10 days; format: functional; settings: 240 h; summary of the method: as §1
Rattus norvegicus [19] = experiment: Hypolipidemic activity in Wistar rat assessed as reduction in plasma cholesterol level at 410 umol/kg/day administered through diet for 4 days; format: functional; settings: 96 h; summary of the method: as §1
Rattus norvegicus [20] = experiment: Hypolipidemic activity in Wistar rat assessed as reduction in plasma cholesterol level at 583 umol/kg/day administered through diet for 10 days; format: functional; settings: 240 h
Summary of the method: (§3)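 Young male Wistar rats (initial weight 170-190 g), groups of six, fed compound mixed into Purina Lab Chow ad libitum for 4 or 10 days; daily dose calculated from food consumption and body weight. Bled by cardiac puncture; plasma cholesterol and triglycerides by automated procedures; percent reduction versus simultaneous untreated controls, Student's t test.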

Rattus norvegicus [21] = experiment: Hypolipidemic activity in Wistar rat assessed as reduction in plasma triglyceride level at 154 umol/kg/day administered through diet for 10 days; format: functional; settings: 240 h; summary of the method: as §2
Rattus norvegicus [22] = experiment: Hypolipidemic activity in Wistar rat assessed as reduction in plasma triglyceride level at 314 umol/kg/day administered through diet for 10 days; format: functional; settings: 240 h; summary of the method: as §2
Rattus norvegicus [23] = experiment: Hypolipidemic activity in Wistar rat assessed as reduction in plasma triglyceride level at 410 umol/kg/day administered through diet for 4 days; format: functional; settings: 96 h
Rattus norvegicus [24] = experiment: Hypolipidemic activity in Wistar rat assessed as reduction in plasma triglyceride level at 583 umol/kg/day administered through diet for 10 days; format: functional; settings: 240 h
Rattus norvegicus [25] = experiment: Increase in cholesterol level in Wistar rat liver at 154 umol/kg/day administered through diet for 10 days; format: ADME, organism-based; settings: in vivo, po, 240 h
Rattus norvegicus [26] = experiment: Increase in cholesterol level in Wistar rat liver at 314 umol/kg/day administered through diet for 10 days; format: ADME, organism-based; settings: in vivo, po, 240 h
Rattus norvegicus [27] = experiment: Increase in cholesterol level in Wistar rat liver at 410 umol/kg/day administered through diet for 4 days; format: ADME, organism-based; settings: in vivo, po, 96 h
Rattus norvegicus [28] = experiment: Increase in cholesterol level in Wistar rat liver at 583 umol/kg/day administered through diet for 10 days; format: ADME, organism-based; settings: in vivo, po, 240 h
Rattus norvegicus [29] = experiment: Inhibition of cholesterol biosynthesis in Ad Lib fed Wistar rat liver assessed as sodium [1-14C]acetate incorporation at 154 mg/kg/day administered through diet for 7 days measured 1 hr after labeled acetate challenge by liquid scintillation spectrometry (reference value: 12.7 +/- 2.6 x 10^-3 dpm); format: functional
Rattus norvegicus [30] = experiment: Inhibition of cholesterol biosynthesis in meal fed Wistar rat liver assessed as sodium [1-14C]acetate incorporation at 95 mg/kg/day administered through diet for 7 days measured 1 hr after labeled acetate challenge by liquid scintillation spectrometry (reference value: 41.3 +/- 3.2 x 10^-3 dpm); format: functional
Rattus norvegicus [31] = experiment: Increase in liver weight in Wistar rat at 154 umol/kg/day administered through diet for 10 days; format: ADME, organism-based; settings: in vivo, po, 240 h
Rattus norvegicus [32] = experiment: Increase in liver weight in Wistar rat at 314 umol/kg/day administered through diet for 10 days; format: ADME, organism-based; settings: in vivo, po, 240 h
Rattus norvegicus [33] = experiment: Increase in liver weight in Wistar rat at 410 umol/kg/day administered through diet for 4 days; format: ADME, organism-based; settings: in vivo, po, 96 h
Rattus norvegicus [34] = experiment: Increase in liver weight in Wistar rat at 583 umol/kg/day administered through diet for 10 days; format: ADME, organism-based; settings: in vivo, po, 240 h
Rattus norvegicus [35] = experiment: Inhibition of fatty acid biosynthesis in Ad Lib fed Wistar rat liver assessed as sodium [1-14C]acetate incorporation at 154 mg/kg/day administered through diet for 7 days measured 1 hr after labeled acetate challenge by liquid scintillation spectrometry (reference value: 27.2 +/- 4.8 x 10^-3 dpm); format: functional
Rattus norvegicus [36] = experiment: Inhibition of fatty acid biosynthesis in meal fed Wistar rat liver assessed as sodium [1-14C]acetate incorporation at 95 mg/kg/day administered through diet for 7 days measured 1 hr after labeled acetate challenge by liquid scintillation spectrometry (reference value: 182 +/- 22 x 10^-3 dpm); format: functional
Rattus norvegicus [37] = experiment: Inhibition of cholesterol synthesis in Wistar rat liver assessed as drug incorporation into triglycerides administered for 2 weeks by gas chromatography; format: functional, organism-based
Rattus norvegicus [38] = experiment: Inhibition of cholesterol synthesis in Wistar rat liver assessed as drug incorporation into cholesterol ester administered for 2 weeks by gas chromatography; format: functional, organism-based
Rattus norvegicus [39] = experiment: Inhibition of fatty acid synthesis in Wistar rat liver assessed as drug incorporation into phospholipid administered for 2 weeks by gas chromatography; format: functional, organism-based
Rhesus monkey [40] = experiment: Hypolipidemic activity in rhesus monkey assessed as reduction in plasma cholesterol level at 92 umol/kg/day administered for 28 days; format: functional; settings: Macaca mulatta, 672 h
Rhesus monkey [41] = experiment: Hypolipidemic activity in rhesus monkey assessed as reduction in plasma cholesterol level at 308 umol/kg/day administered for 28 days; format: functional; settings: Macaca mulatta, 672 h
Rattus norvegicus [42] = experiment: Hypolipidemic activity in Wistar rat assessed as reduction in plasma cholesterol level at 443 umol/kg/day administered through diet for 4 days; format: functional; settings: 96 h
Summary of the method: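 Young male Wistar rats, 170-190 g initial weight, groups of six, given compound mixed thoroughly into Purina Lab Chow ad libitum for 4 or 10 days as stated. Daily dose calculated from food consumption and body weight. Bled by cardiac puncture at end of treatment; plasma cholesterol measured by automated procedure. Expressed as percent reduction versus simultaneous untreated control group; Student's t test.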

Rattus norvegicus [43] = experiment: Hypolipidemic activity in Wistar rat assessed as reduction in plasma triglyceride level at 443 umol/kg/day administered through diet for 4 days; format: functional; settings: 96 h; summary of the method: as §3
Rattus norvegicus [44] = experiment: Increase in liver weight in Wistar rat at 443 umol/kg/day administered through diet for 4 days; format: ADME, organism-based; settings: in vivo, po, 96 h
Rattus norvegicus [45] = experiment: Increase in cholesterol level in Wistar rat liver at 443 umol/kg/day administered through diet for 4 days; format: ADME, organism-based; settings: in vivo, po, 96 h

With `CCCCCCCCCCCCCCOc1ccc(C(=O)n2ccnc2)o1` the inhibition in vivo at 403 µmol/kg (Rattus norvegicus [1]) was 22%, the inhibition in vivo at 403 µmol/kg (Rattus norvegicus [2]) was 39% and the Activity (Rattus norvegicus [3]) was 1%. For the same compound, the Activity (Rattus norvegicus [4]) was 14%.
In the case of `CCCCCCCCCCCCCCOc1ccc(C(=O)CC(=O)OCC)cc1`, the inhibition in vivo at 358 µmol/kg (Rattus norvegicus [5]) is reported as 59%, the inhibition in vivo at 193 µmol/kg (Rattus norvegicus [6]) is reported as 43% and the inhibition in vivo at 96 µmol/kg (Rattus norvegicus [7]) is reported as 44%. For the same compound, the inhibition in vivo at 358 µmol/kg (Rattus norvegicus [8]) was 30%, the inhibition in vivo at 193 µmol/kg (Rattus norvegicus [9]) was 20% and the inhibition in vivo at 96 µmol/kg (Rattus norvegicus [10]) was 13%. The Activity (Rattus norvegicus [11]) was 3%, the Activity (Rattus norvegicus [12]) was 1% and the Activity (Rattus norvegicus [13]) was 1%. The Activity (Rattus norvegicus [14]) was 10%, the Activity (Rattus norvegicus [15]) was 11% and the Activity (Rattus norvegicus [16]) was 0%.
`CCCCCCCCCCCCCCOc1ccc(C(=O)O)o1` [TOFA] gave an inhibition in vivo at 154 µmol/kg (Rattus norvegicus [17]) of 12%, an inhibition in vivo at 314 µmol/kg (Rattus norvegicus [18]) of 38% and an inhibition in vivo at 410 µmol/kg (Rattus norvegicus [19]) of 40%. It also gave an inhibition in vivo at 583 µmol/kg (Rattus norvegicus [20]) of 64%, an inhibition in vivo at 154 µmol/kg (Rattus norvegicus [21]) of 27% and an inhibition in vivo at 314 µmol/kg (Rattus norvegicus [22]) of 61%. For the same compound, the inhibition in vivo at 410 µmol/kg (Rattus norvegicus [23]) was 75%, the inhibition in vivo at 583 µmol/kg (Rattus norvegicus [24]) was 92% and the Activity (Rattus norvegicus [25]) was 5%. The Activity (Rattus norvegicus [26]) was 0%, the Activity (Rattus norvegicus [27]) was 12% and the Activity (Rattus norvegicus [28]) was 0%. For the same compound, the Activity (Rattus norvegicus [29]) was 14900 dpm, the Activity (Rattus norvegicus [30]) was 40800 dpm and the Activity (Rattus norvegicus [31]) was 1%. The Activity (Rattus norvegicus [32]) was 15%, the Activity (Rattus norvegicus [33]) was 6% and the Activity (Rattus norvegicus [34]) was 33%. For the same compound, the Activity (Rattus norvegicus [35]) was 22800 dpm, the Activity (Rattus norvegicus [36]) was 60000 dpm and the inhibition (Rattus norvegicus [37]) was “inactive”. For the same compound, the inhibition (Rattus norvegicus [38]) was “inactive”, the inhibition (Rattus norvegicus [39]) was “Active” and the inhibition in vivo at 92 µmol/kg (Rhesus monkey [40]) was 10%. The inhibition in vivo at 308 µmol/kg (Rhesus monkey [41]) was 24%.
In the case of `CCCCCCCCCCCCCCOc1ccc(C(=O)OCC)o1`, the inhibition in vivo at 443 µmol/kg (Rattus norvegicus [42]) is reported as 30%, the inhibition in vivo at 443 µmol/kg (Rattus norvegicus [43]) is reported as 64% and the Activity (Rattus norvegicus [44]) is reported as 6%. For the same compound, the Activity (Rattus norvegicus [45]) was 0%.
